Compound activity: PubChem BioAssay, Broad Institute
Hits are enriched below; roughly 2.9% of the tested compounds scored in any of these assays.
SIRT5 inh: SIRT5 desuccinylase inhibitors, primary screen, biochemical, fluorescence imaging, single point, set 5; NAD-dependent protein deacylase sirtuin-5, mitochondrial (Homo sapiens), Q9NXA8; inhibition, % at 15 µM; Purified SirT5, succinyl-peptide AMC, trypsin-coupled fluorescence; hit rate 1.1% among 330,000; in the data active = inhibition above about 15%; inconclusive = no clear call, values can overlap the other calls
Target sequence (Q9NXA8 whole entry, looked up): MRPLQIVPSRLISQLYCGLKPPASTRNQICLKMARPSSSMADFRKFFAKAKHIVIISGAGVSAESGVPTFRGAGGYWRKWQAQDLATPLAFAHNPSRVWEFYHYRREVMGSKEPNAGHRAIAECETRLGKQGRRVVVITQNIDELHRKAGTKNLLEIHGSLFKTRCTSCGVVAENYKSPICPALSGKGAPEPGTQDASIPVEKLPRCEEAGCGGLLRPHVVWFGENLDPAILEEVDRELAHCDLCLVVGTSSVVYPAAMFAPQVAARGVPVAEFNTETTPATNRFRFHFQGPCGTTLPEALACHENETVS
DENV2 CPE rescue: inhibitors of DENV2 cytopathic effect, primary screen, cell-based, plate reader, single concentration; AID 651640, 2012; hit rate 1.7% among 350,000; CPE inhibition, % at 9.99 µM; DENV2-infected cells, cytopathic effect rescue; in the data active = CPE inhibition above about 20%, passing the limit was not always enough; inconclusive = no clear call, values can overlap the other calls; tested in BHK-21 cells
E-selectin induc: E-selectin induction in HUVECs, primary screen, imaging, HUVEC, immunofluorescence imaging, single point; P16581; normalized: neutral wells 0, TNF-alpha wells 100; activation, % at 7.58 µM; hit rate 0.37% among 260,000; AID 686992, 2013;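 active = mean E-selectin-positive cell signal at least 10% of the positive control, reached in at least 60% of replicates, without over 20% cell loss; inconclusive = no rule given, readout overlaps actives, possibly toxicity-flagged; inactive = the rest, including those meeting only one limit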
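assay system = HUVEC, human umbilical vein endothelial cells | input = 3,000 HUVEC seeded per well | medium = EGM-2 growth medium on 0.1% gelatin-coated wells | dosing = one compound dose added by pin transfer | signal = immunofluorescence imaging | read-out basis = % PE-positive cells | control set = TNF-alpha, DMSO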
A number is an active result; - = inactive; ? = inconclusive; . = not tested or not shown; ! = not confirmed by another sample.

SMILES	SIRT5 inh	DENV2 CPE rescue	E-selectin induc
C[C@H](O)C#Cc1cnc2c(c1)C(=O)N([C@H](C)CO)C[C@@H](C)[C@H](CN(C)Cc1ccc(-c3ccccc3)cc1)O2	.	.	-
Cn1c(=O)c([N+](=O)[O-])c(NCCCn2ccnc2)c2ccccc21	.	-	74
O=C1CCC(=O)N1c1ccc(S(=O)(=O)Nc2cccc([N+](=O)[O-])c2)cc1	-	-	-
COc1ccc(C(=O)N2CC(=O)Nc3ccc(C)cc3C2c2ccccc2)cc1 (centres undefined)	-	-	-
CCCC1=Nc2cc(C(=O)NCCCN3CCOCC3)ccc2Sc2ccccc21	-	-	.
CC=Cc1ccc2n(c1=O)C[C@H]1[C@H](CO)[C@@H](C(=O)NCCCN(C)C)[C@@H]2N1Cc1nccs1 (mixture of isomers)	-	-	-
c1cc(-c2ccc(C3[C@H]4CNC[C@@H]3N4CC3CCCCC3)cc2)ccn1 (some centres undefined)	-	46!	-
C[C@H](CO)N1C[C@H](C)[C@H](CN(C)Cc2ccc(Oc3ccccc3)cc2)Oc2ccc(NS(=O)(=O)c3ccccc3)cc2C1=O	-	-	-
COc1ccccc1-c1ccc2n(c1=O)C[C@@H]1[C@@H](CO)[C@H](C(=O)N3CCCCC3)[C@H]2N1CC1CC1	20.3	-	-
CC(C)C(=O)NC(C)C(c1cccs1)N1CCN(C)CC1 (centres undefined)	-	-	.
COCCCNC(=O)Cn1ccc(NC(=O)OCc2ccccc2)nc1=O	.	.	-
O=C(CCc1ccccc1)NNC(=O)c1ccccn1	-	-	.
CCCN1C[C@@H](C)[C@@H](OC)CN(C)C(=O)c2ccc(NC(=O)c3cnccn3)cc2OC[C@@H]1C	-	22	-
N#C[C@H]1N[C@H](CO)[C@H]1c1ccc(C#CC2CCCCC2)cc1	-	-	-
O=C(C[C@H]1C=C[C@H](NC(=O)Nc2ccc3c(c2)OCO3)[C@H](CO)O1)NCCCN1CCOCC1	-	-	-
COc1ccccc1-c1ccc(C2[C@@H]3CN(C(=O)c4cccnc4)C[C@H]2N3)cc1 (some centres undefined)	-	-	-
CCCN1[C@H](C(=O)NCC(F)(F)F)[C@@H](CO)[C@@H]2Cn3c(ccc(-c4ccccc4)c3=O)[C@@H]21	-	92	-
C[C@H]1CN([C@@H](C)CO)C(=O)c2cc(C#CCN(C)C)cnc2O[C@H]1CN(C)Cc1ccc(F)cc1	-	32.1	-
Cn1cnc2nc(Cl)nc(Cl)c21	-	-	-
C[C@@H]1CN([C@@H](C)CO)C(=O)c2cc(NS(=O)(=O)c3ccccc3)ccc2O[C@H]1CN(C)Cc1ccc(Oc2ccccc2)cc1	.	.	-
O=C(O)COc1ccccc1/C=N/NC(=O)CSc1nnc(SCc2ccc(Cl)cc2)s1	-	-	-
COCCN(C[C@@H]1N[C@@H](CO)[C@H]1c1ccc(-c2cccnc2)cc1)C(C)=O	-	30.3	-
C[C@@H]1CCCCO[C@@H](CN(C)C(=O)Cc2ccccc2)[C@@H](C)CN([C@H](C)CO)C(=O)c2cc(NS(=O)(=O)c3ccc(Cl)cc3)ccc2O1	-	25	-
CO[C@@H](CN(C)Cc1ccc2c(c1)OCO2)[C@@H](C)CN(C(=O)Nc1ccc(F)cc1)[C@H](C)CO	20.9	-	-
CN(Cc1ccccc1)C(=O)CCC1CCN(C(=O)c2ccccc2C(F)(F)F)CC1	-	-	-
SMILES	SIRT5 inh	DENV2 CPE rescue	E-selectin induc
Nc1cnn(Cc2ccc(F)cc2)c1	-	-	-
COc1ccc(S(=O)(=O)Nc2ccc3c(c2)C(=O)N([C@@H](C)CO)C[C@H](C)[C@@H](CN(C)C(=O)Nc2ccc(F)cc2)OCCCC[C@H](C)O3)cc1	16.1	-	-
COc1ccc(/C=N/NC(=O)c2ccco2)cc1Cn1nc(C)cc1C	34.2	-	-
O=C1NC(Cc2ccccc2)c2nc3ccc(F)cc3c(=O)n2-c2ccccc21 (centres undefined)	-	-	-
COc1ccc(OCC(O)CN(CCO)CC(O)Cn2ccc3ccccc32)cc1 (centres undefined)	-	-	.
C[C@@H]1CN([C@@H](C)CO)C(=O)Cc2cc(NC(=O)Cc3cn(C)c4ccccc34)ccc2O[C@@H]1CN(C)Cc1ccc(-c2ccccc2)cc1	15	-	-
C[C@H]1CN([C@@H](C)CO)C(=O)Cc2cc(NC(=O)Nc3ccc4c(c3)OCO4)ccc2O[C@@H]1CN(C)Cc1ccc(C(=O)O)cc1	-	.	.
CCC1CCCCN1C(=O)c1ccc(OC2CCN(C(=O)COC)CC2)cc1 (centres undefined)	-	-	-
Cc1noc(C)c1NC(=O)Nc1ccc2c(c1)C(=O)N([C@@H](C)CO)C[C@@H](C)[C@H](CN(C)C(=O)Nc1c(C)noc1C)OCCCC[C@H](C)O2	-	-	-
COc1ccc(CC(=O)OCC(=O)NC(=O)NC2CCCC2)cc1	-	-	.
CCOCCCN(C(=O)c1snc(C(N)=O)c1N)C(C(=O)NCCC(C)C)c1ccc(F)cc1 (centres undefined)	-	-	.
Oc1c(Br)cc(Cl)cc1C=Nc1ccccc1Br	-	-	-
COc1ccc(C(=O)C2CCCN(C(=O)c3ccc(C(C)=O)s3)C2)c(C)c1 (centres undefined)	-	-	.
Cc1ccc(S(=O)(=O)N(C)C)cc1NC(=O)COC(=O)CCC1CCCC1	-	-	.
N#Cc1cccc(CN2C=NS(=O)(=O)c3ccccc32)c1	-	-	-
C[C@@H]1CN([C@@H](C)CO)C(=O)CCCn2nncc2CO[C@@H]1CN(C)C(=O)C1CCCCC1	-	?	-
COc1ccccc1/C=C/C=N/n1c(-c2ccccn2)n[nH]c1=S	-	?	.
CC(=O)N1CCCCN2[C@@H](CO)[C@H](c3ccc(C#Cc4ccccc4F)cc3)[C@@H]2C1	-	23	-
CSCCC(NC(=O)c1ccc(Cl)cc1)C(=O)OCC(=O)N1CCCC1=O (centres undefined)	-	-	.
CCC(=O)N/N=c1/sc2ccccc2n1C	-	-	.
COc1cccc(-c2cn(CC[C@H]3CC[C@H](NC(=O)CC4CC4)[C@H](CO)O3)nn2)c1	-	-	-
O=C(O)C1=C[C@H](c2coc3ccccc3c2=O)C[C@H](OCCCCO)O1	16.1!	-	-
CCN(CC)C(=O)c1oc2ccc(S(=O)(=O)N3CC(C)CC(C)C3)cc2c1C (centres undefined)	-	-	.
COCC(=O)Nc1ccc2c(c1)OC[C@H](C)N(C(=O)Cc1cccnc1)C[C@H](C)[C@H](OC)CN(C)C2=O	-	-	-
Cc1c(C#N)c(NC(=O)CCl)n(Cc2ccccc2)c1C	-	-	.
CCCCCCCOC(=O)c1nc(Cl)c(Cl)c(N)c1Cl	-	-	.
COCCN(CCOC)S(=O)(=O)c1ccc(C(=O)Nc2ccc(S(=O)(=O)Nc3nccc(C)n3)cc2)cc1	-	-	?
